Data on 17 compounds can be found in ChEMBL document CHEMBL3400094, “Synthesis and SAR study of potent and selective PI3Kδ inhibitors” (Bioorg Med Chem Lett, 2015).

Data set [1] concerns the target T1, Phosphatidylinositol 4,5-bisphosphate 3-kinase catalytic subunit delta isoform (Homo sapiens, UniProt O00329).
T1 sequence (O00329 whole entry): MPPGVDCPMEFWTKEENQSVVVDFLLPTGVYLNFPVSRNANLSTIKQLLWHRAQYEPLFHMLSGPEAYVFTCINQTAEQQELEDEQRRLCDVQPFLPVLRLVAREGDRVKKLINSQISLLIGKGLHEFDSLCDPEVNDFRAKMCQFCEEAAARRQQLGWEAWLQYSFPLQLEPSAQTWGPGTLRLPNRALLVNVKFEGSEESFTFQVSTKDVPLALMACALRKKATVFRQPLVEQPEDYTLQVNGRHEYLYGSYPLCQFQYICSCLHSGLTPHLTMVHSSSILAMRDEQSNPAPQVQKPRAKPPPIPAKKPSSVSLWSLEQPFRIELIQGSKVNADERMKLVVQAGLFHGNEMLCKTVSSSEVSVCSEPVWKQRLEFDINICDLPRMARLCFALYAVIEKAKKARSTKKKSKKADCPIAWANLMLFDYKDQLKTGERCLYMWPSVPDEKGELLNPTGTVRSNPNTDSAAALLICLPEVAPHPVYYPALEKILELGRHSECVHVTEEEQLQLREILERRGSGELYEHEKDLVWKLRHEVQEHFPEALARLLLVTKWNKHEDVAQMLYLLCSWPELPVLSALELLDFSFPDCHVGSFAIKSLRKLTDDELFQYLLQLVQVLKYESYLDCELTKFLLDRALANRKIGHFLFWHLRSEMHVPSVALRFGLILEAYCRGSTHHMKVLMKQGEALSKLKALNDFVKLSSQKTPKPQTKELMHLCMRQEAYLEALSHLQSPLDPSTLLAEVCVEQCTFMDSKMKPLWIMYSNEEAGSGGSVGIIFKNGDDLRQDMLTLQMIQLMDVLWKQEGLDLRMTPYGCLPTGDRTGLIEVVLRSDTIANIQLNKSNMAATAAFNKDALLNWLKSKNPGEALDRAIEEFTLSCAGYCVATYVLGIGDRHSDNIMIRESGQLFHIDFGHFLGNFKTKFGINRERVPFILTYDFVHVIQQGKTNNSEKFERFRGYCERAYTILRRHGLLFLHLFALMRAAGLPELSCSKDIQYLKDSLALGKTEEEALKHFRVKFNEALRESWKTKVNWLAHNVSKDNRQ
Put plainly: Inhibition of PI3Kdelta (unknown origin) by biochemical Alphascreen assay.

In data set [2] the target is Phosphatidylinositol 4,5-bisphosphate 3-kinase catalytic subunit gamma isoform (Homo sapiens, UniProt P48736). Put plainly: Inhibition of PI3Kgamma (unknown origin) by biochemical Alphascreen assay.
Phosphatidylinositol 4,5-bisphosphate 3-kinase catalytic subunit gamma isoform, sequence (P48736 whole entry, canonical isoform): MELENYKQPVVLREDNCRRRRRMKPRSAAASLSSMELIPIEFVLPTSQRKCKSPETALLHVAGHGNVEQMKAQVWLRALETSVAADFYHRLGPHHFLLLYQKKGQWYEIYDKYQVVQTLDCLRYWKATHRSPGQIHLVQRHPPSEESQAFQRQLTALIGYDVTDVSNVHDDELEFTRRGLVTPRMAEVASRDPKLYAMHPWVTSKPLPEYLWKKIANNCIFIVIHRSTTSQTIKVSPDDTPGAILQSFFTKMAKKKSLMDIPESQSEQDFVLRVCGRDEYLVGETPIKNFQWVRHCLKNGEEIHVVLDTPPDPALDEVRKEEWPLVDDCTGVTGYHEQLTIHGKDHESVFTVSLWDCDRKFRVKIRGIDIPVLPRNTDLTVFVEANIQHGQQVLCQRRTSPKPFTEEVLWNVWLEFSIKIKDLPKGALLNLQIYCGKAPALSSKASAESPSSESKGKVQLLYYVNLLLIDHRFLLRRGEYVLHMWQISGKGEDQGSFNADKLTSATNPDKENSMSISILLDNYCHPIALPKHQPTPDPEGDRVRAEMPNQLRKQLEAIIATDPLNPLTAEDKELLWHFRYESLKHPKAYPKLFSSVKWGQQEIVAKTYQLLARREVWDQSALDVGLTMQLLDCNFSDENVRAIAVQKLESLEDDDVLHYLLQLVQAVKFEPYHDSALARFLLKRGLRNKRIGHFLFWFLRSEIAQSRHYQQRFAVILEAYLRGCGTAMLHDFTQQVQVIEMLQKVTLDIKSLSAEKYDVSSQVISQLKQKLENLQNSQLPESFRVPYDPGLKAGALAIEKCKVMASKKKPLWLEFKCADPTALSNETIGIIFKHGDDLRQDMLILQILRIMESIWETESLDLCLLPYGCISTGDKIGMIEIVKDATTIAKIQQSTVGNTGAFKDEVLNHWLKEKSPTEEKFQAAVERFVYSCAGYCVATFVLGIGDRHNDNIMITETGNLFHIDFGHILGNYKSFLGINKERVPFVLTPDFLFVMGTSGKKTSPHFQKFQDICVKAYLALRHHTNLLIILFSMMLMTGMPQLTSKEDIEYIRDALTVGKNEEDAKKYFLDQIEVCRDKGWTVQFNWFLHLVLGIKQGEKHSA
The target of data set [3] is Phosphatidylinositol 4,5-bisphosphate 3-kinase catalytic subunit beta isoform (Homo sapiens, UniProt P42338). Put plainly: Inhibition of PI3Kbeta (unknown origin) by biochemical Alphascreen assay.
Phosphatidylinositol 4,5-bisphosphate 3-kinase catalytic subunit beta isoform, sequence (P42338 whole entry, canonical isoform): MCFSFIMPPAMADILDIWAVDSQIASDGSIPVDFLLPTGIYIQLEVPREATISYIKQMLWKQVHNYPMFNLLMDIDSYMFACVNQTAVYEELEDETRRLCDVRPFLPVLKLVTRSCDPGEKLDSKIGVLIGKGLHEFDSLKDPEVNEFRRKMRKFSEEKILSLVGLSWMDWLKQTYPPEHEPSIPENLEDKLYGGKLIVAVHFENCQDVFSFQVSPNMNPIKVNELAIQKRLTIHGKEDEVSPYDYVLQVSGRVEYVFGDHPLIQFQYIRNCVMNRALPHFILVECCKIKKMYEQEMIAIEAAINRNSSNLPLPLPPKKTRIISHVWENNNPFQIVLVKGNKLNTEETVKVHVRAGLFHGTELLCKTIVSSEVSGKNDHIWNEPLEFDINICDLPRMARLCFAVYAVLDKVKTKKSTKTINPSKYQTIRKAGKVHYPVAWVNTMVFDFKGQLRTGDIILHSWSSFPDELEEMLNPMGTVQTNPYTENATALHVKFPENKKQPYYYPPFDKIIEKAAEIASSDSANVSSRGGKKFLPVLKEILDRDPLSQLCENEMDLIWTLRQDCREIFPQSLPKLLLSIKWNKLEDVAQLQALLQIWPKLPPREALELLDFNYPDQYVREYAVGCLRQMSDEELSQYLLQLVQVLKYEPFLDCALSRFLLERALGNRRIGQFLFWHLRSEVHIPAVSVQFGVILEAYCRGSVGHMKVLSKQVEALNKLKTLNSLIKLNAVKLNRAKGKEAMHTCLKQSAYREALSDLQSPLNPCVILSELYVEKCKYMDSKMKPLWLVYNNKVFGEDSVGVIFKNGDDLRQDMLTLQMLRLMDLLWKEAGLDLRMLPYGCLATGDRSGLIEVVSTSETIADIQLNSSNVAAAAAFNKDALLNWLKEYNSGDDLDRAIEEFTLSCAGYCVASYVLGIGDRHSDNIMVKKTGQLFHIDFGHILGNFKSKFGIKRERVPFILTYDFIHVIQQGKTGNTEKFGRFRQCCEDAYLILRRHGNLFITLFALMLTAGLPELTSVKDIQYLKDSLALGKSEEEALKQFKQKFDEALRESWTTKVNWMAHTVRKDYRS
The target of data set [4] is Phosphatidylinositol 4,5-bisphosphate 3-kinase catalytic subunit alpha isoform (Homo sapiens, UniProt P42336). Put plainly: Inhibition of PI3Kalpha (unknown origin) by biochemical Alphascreen assay.
Phosphatidylinositol 4,5-bisphosphate 3-kinase catalytic subunit alpha isoform, sequence (P42336 whole entry, canonical isoform): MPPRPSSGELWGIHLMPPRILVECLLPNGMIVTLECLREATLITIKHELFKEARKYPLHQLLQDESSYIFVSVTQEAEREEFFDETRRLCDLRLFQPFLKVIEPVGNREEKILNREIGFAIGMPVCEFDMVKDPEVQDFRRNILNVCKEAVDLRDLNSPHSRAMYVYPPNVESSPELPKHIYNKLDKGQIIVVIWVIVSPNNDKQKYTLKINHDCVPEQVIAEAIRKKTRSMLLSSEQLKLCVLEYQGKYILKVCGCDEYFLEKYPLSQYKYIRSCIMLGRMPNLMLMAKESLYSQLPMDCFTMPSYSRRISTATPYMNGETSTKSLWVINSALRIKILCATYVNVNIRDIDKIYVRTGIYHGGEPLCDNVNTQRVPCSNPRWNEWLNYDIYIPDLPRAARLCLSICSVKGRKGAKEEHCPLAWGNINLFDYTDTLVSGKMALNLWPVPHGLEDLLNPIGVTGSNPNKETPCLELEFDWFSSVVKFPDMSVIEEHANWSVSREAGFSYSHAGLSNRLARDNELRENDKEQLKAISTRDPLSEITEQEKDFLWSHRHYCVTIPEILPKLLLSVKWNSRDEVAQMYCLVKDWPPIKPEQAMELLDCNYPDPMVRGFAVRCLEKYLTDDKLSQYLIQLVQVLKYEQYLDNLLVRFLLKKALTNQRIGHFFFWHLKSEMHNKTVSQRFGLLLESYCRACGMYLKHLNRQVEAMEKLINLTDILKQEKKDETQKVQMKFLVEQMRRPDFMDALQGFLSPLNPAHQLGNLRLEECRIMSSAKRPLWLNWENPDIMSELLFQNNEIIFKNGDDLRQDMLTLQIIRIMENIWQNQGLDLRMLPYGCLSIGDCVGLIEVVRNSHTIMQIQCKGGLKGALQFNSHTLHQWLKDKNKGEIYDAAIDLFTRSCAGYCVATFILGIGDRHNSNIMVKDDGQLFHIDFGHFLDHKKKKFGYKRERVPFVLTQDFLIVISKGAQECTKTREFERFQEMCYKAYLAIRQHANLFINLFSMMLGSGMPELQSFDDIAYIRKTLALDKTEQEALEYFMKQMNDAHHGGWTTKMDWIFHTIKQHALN
For data set [5], the target named is T1, Phosphatidylinositol 4,5-bisphosphate 3-kinase catalytic subunit delta isoform. Put plainly: Inhibition of PI3Kdelta (unknown origin) assessed as inhibition of AKT phosphorylation by cell-based HTRF assay.
Data set [6] is described as follows: Clearance in Sprague-Dawley rat at 0.5 mg/kg, iv and 2 to 10 mg/kg, po. The data set is classed as ADME, organism-based. Conditions: in vivo. A digest of the protocol: (§1)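 Male Sprague-Dawley rats, n=3. Compounds formulated for iv dosing at 0.5 mg/kg or oral dosing at 2-10 mg/kg.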
Data set [7] is described as follows: Metabolic stability assessed as glutathione adduct formation of SO2Me after 30 mins. The data set is classed as ADME. Conditions: 0.5 h.
Data set [8] is described as follows: Oral bioavailability in Sprague-Dawley rat at 2 to 10 mg/kg. In kind it is ADME, organism-based. The conditions noted are these: in vivo. The procedure, abridged: as §1

Take `CC(Nc1ncnc(N)c1C#N)c1nc2ccc(F)cc2c(N(C)C)c1-c1ccccn1` (racemic): the IC50 in data set [1] was 1.4 nM; in data set [2], 290 nM; in data set [3], 710 nM; in data set [4], 1150 nM; in data set [5] it was 3.6 nM.
For `C[C@H](Nc1ncnc(N)c1C#N)c1nc2ccc(F)cc2c(S(C)(=O)=O)c1-c1ccccc1`, the IC50 is 0.7 nM in data set [1]; 220 nM in data set [2]; 510 nM in data set [3]; 920 nM in data set [4]; 0.1 nM in data set [5]. Besides, the clearance in data set [6] was 167 mL/min/kg. Also, the Stability result in data set [7] was “Unstable”.
Take `CC(Nc1ncnc(N)c1C#N)c1nc2ccc(F)cc2c(Cl)c1-c1ccccn1` (racemic): the IC50 was 4 nM in data set [1]; 250 nM in data set [2]; 230 nM in data set [3]; 1370 nM in data set [4]; 11 nM in data set [5].
On the same counts, the results for `CC(Nc1ncnc(N)c1C#N)c1nc2ccc(F)cc2c(C#N)c1-c1ccccn1` (racemic) are 8.3 nM, 1420 nM, 240 nM, 4400 nM and 12 nM.
On the same counts, the results for `COc1c(-c2ccccc2)c([C@H](C)Nc2ncnc(N)c2C#N)nc2ccc(F)cc12` are 1.2 nM, 11 nM, 8.2 nM, 420 nM and 0.8 nM.
`C[C@H](Nc1ncnc(N)c1C#N)c1nc2ccc(F)cc2c(NCCN(C)C)c1-c1ccccc1`: the IC50 in data set [1] worked out at 1.7 nM; in data set [2] it was 1600 nM; in data set [3], 5000 nM; in data set [4] it was 1600 nM.
Take `C[C@H](Nc1ncnc(N)c1C#N)c1nc2ccc(F)cc2c(N2CC(O)C2)c1-c1ccccn1`: the IC50 was found to be 18 nM in data set [1]; 510 nM in data set [2]; 280 nM in data set [3]; 1210 nM in data set [4]; 1.4 nM in data set [5].
On the same counts, the results for `C[C@H](Nc1ncnc(N)c1C#N)c1nc2ccc(F)cc2c(N2CCOCC2)c1-c1ccccn1` are 1.2 nM, 200 nM, 80 nM, 830 nM and 1.2 nM.
Turning to `CC(Nc1ncnc(N)c1C#N)c1nc2ccc(F)cc2c(O)c1-c1ccccc1` (racemic), the concentration for half-maximal inhibition (IC50) in data set [1] is 16 nM; in data set [2] it was 210 nM; in data set [3] it was over 20000 nM; in data set [4] it was over 20000 nM; in data set [5], 2.8 nM. The same compound had a clearance in data set [6] of 11.7 mL/min/kg. Besides, in data set [8], the bioavailability was 15%.
For the compound `CC(Nc1ncnc(N)c1C#N)c1nc2ccc(F)cc2c(NCCO)c1-c1ccccc1` (racemic), the half-maximal inhibitory concentration (IC50) in data set [1] is 0.4 nM; in data set [2] it was 120 nM; in data set [3], 460 nM; in data set [4], 1200 nM; in data set [5], 3.1 nM.
On the same counts, the results for `C[C@H](Nc1ncnc(N)c1C#N)c1nc2ccc(F)cc2c(NCCS(C)(=O)=O)c1-c1ccccc1` are 0.2 nM, 19 nM, 500 nM, 900 nM and 0.5 nM.
As for `C[C@H](Nc1ncnc(N)c1C#N)c1nc2ccc(F)cc2c([S+]([O-])CCO)c1-c1ccccc1` (some centres not stated), the IC50 in data set [1] was determined as 2.5 nM; in data set [2], 380 nM; in data set [3], 160 nM; in data set [4], 620 nM.
In the case of `COCCNc1c(-c2ccccc2)c([C@H](C)Nc2ncnc(N)c2C#N)nc2ccc(F)cc12`, the IC50 was found to be 0.6 nM in data set [1]; 13 nM in data set [2]; 420 nM in data set [3]; 1080 nM in data set [4]; 2.4 nM in data set [5].
On to `C[C@H](Nc1ncnc(N)c1C#N)c1nc2ccc(F)cc2c(-c2ccccn2)c1-c1ccccn1`, for which the clearance in data set [6] was 0.95 mL/min/kg. Further, the bioavailability in data set [8] is 51%.
With `Cc1cccnc1-c1c(-c2ccccn2)c([C@H](C)Nc2ncnc(N)c2C#N)nc2ccc(F)cc12`, the half-inhibitory concentration (IC50) in data set [1] was 15 nM; in data set [2], over 20000 nM; in data set [3], over 20000 nM; in data set [4], over 20000 nM. In data set [6], this compound gave a clearance of 3.5 mL/min/kg.
With `COCc1c(-c2ccccn2)c([C@H](C)Nc2ncnc(N)c2C#N)nc2ccc(F)cc12`, the IC50 was 16 nM in data set [1], 4950 nM in data set [2], 4030 nM in data set [3] and 3.1 nM in data set [5].
On to `CC(Nc1ncnc(N)c1C#N)c1nc2ccc(F)cc2cc1-c1ccccn1` (racemic), for which the IC50 in data set [1] was 8.8 nM; in data set [2] it was 1100 nM; in data set [3], over 20000 nM; in data set [4] it was over 20000 nM.
